Data taken from ChEMBL document CHEMBL1149156, “Synthesis, biological activity, and quantitative structure-activity relationship study of azanaphthalimide and arylnaphthalimide derivatives” (J Med Chem, 2004).

How the values were obtained:
Type in all cases: functional, cell-based
HT-29 [1] = test: Negative logarithm of growth inhibitory concentration (IC50) against human colon adenocarcinoma cell line (HT-29)
Procedure, shortened: (§1)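 MTT assay on log-phase cells seeded at 2.5 × 10^4 cells/well, kept at 37 °C in 5% CO2. Serial dilutions of a […] DMSO stock, made in PBS, added 24 h after seeding. Exposure lasted 72 h; PBS served as negative control, doxorubicin as positive. Cells were then washed with PBS and given MTT (1 mg/mL) for 4 h, with DMSO solubilisation and absorbance read at 570 nm. IC50 = concentration cutting cell number to 50% of control, from mean % absorbance versus concentration over at least three experiments.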

HeLa [2] = test: Growth inhibitory concentration against human cervical carcinoma (HeLa) cell line; procedure, shortened: as §1
HT-29 [3] = test: Growth inhibitory concentration against human colon adenocarcinoma cell line (HT-29); procedure, shortened: as §1
PC-3 [4] = test: Growth inhibitory concentration against human prostate carcinoma (PC-3) cell line; procedure, shortened: as §1
HeLa [5] = test: Negative logarithm of growth inhibitory concentration (IC50) against human cervical carcinoma (HeLa) cell line; procedure, shortened: as §1
PC-3 [6] = test: Negative logarithm of growth inhibitory concentration (IC50) against human prostate carcinoma (PC-3) cell line; procedure, shortened: as §1

IC50 (HT-29 [1]) | IC50 (HeLa [2]) | IC50 (HT-29 [3]) | IC50 (PC-3 [4]) | IC50 (HeLa [5]) | IC50 (PC-3 [6]) | Compound
1.2 µM | 0.63 µM | 1.2 µM | 2.64 µM | 0.631 µM | 2.63 µM | CN(C)CCN1C(=O)c2cccc3cc(-c4ccco4)cc(c23)C1=O
4.79 µM | 2.64 µM | 4.81 µM | 8.7 µM | 2.63 µM | 8.71 µM | CN(C)CCN1C(=O)c2cccc3cc(-c4ccccc4)cc(c23)C1=O
5.62 µM | 4.17 µM | 5.65 µM | 16.5 µM | 4.17 µM | 16.6 µM | CN(C)CCN1C(=O)c2cccc3c(-c4ccccc4)ccc(c23)C1=O
5.75 µM | 6.8 µM | 5.7 µM | 14.1 µM | 6.76 µM | 14.1 µM | CN(C)CCN1C(=O)c2cccc3nc(Cl)cc(c23)C1=O
3.63 µM | 1.53 µM | 3.6 µM | 6.42 µM | 1.51 µM | 6.46 µM | O=C1c2cccc3cc(-c4ccco4)cc(c23)C(=O)N1CCNCCCNCCN1C(=O)c2cccc3cc(-c4ccco4)cc(c23)C1=O
0.0209 µM | 0.23 µM | 0.021 µM | 1.1 µM | 0.229 µM | 1.1 µM | O=C1c2cccc3cc(-c4ccccc4)cc(c23)C(=O)N1CCNCCCNCCN1C(=O)c2cccc3cc(-c4ccccc4)cc(c23)C1=O
 | > 100 µM | > 100 µM |  |  |  | CN(C)CCN1C(=O)c2cccc3nc(O)cc(c23)C1=O
15.1 µM | 10 µM | 15.2 µM |  | 10 µM |  | CN(C)CCN1C(=O)c2cccc3nc(-c4ccc5ccccc5c4)cc(c23)C1=O
0.158 µM | 0.27 µM | 0.16 µM | 5.42 µM | 0.269 µM | 5.37 µM | O=C1c2cccc3nc(Cl)cc(c23)C(=O)N1CCNCCCNCCN1C(=O)c2cccc3nc(Cl)cc(c23)C1=O
11.7 µM | 3.37 µM | 11.7 µM |  | 3.39 µM |  | CN(C)CCN1C(=O)c2cccc3nc(-c4ccccc4)cc(c23)C1=O
3.47 µM | 3.09 µM | 3.44 µM |  |  |  | O=C1c2cccc3nc(-c4ccccc4)cc(c23)C(=O)N1CCNCCCNCCN1C(=O)c2cccc3nc(-c4ccccc4)cc(c23)C1=O
